According to ChEMBL document CHEMBL2202974 (J Med Chem, 2011):

Key:
[1] = Drug uptake in monkey cerebellum at 6.2 mCi, iv administered as bolus dose followed by SB612111-treatment at 40 mins measured at 100 mins by PET imaging analysis; format: ADME, organism-based, Macaca mulatta; settings: rhesus monkey, in vivo
Summary of the method: (§1)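 Anesthetised rhesus monkey given iv bolus of radioligand; the NOP antagonist was given at 40 min after radioligand to test displacement. PET regional time-activity curves were expressed as %SUV.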

[2] = Fraction unbound in monkey plasma; format: ADME, cell-free, Macaca mulatta; settings: rhesus monkey
Summary of the method: (§2)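 Plasma free fraction of the radioligand measured in vitro. Monkey: 3 samples from each of two monkeys (n = 6). Human: pooled plasma, three samples from each of two subjects.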

[3] = Drug uptake in monkey cerebellum at 6.2 mCi, iv administered as bolus dose followed by naloxone-treatment at 37 mins measured at 120 mins by PET imaging analysis; format: ADME, organism-based, Macaca mulatta; settings: rhesus monkey, in vivo, 2 h
Summary of the method: (§3)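 Anesthetised rhesus monkey given iv bolus of radioligand; a high dose of naloxone was given at 37 min after radioligand. PET regional time-activity curves were expressed as %SUV.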

[4] = Fraction unbound in human plasma; format: ADME, cell-free; summary of the method: as §2
Plasma [5] = experiment: Metabolic stability in SB612111-pretreated monkey plasma at 4.9 to 6.6 mCi, iv administered as bolus dose 10 mins post SB612111-treatment up to 100 mins; format: ADME, organism-based, Macaca mulatta; settings: rhesus monkey, in vivo
Summary of the method: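 Preblock scans were run in the same anesthetized (ketamine, isoflurane) rhesus monkeys about 3 h after the baseline scan. Plasma was extracted into acetonitrile, and the supernatant was analysed by HPLC to give the percentage of radioactivity present as unchanged radioligand over time.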

[6] = Metabolic stability in monkey plasma for 0.5 hrs; format: ADME, cell-free, Macaca mulatta; settings: rhesus monkey, read-out: Stability
Summary of the method: (§4)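 The [11C]-labelled radioligand was incubated in vitro in monkey whole blood or monkey plasma for 0.5 h at room temperature. Stability was expressed as the percentage of radioactivity remaining as unchanged radioligand (n = 6).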

[7] = Drug uptake in SB612111-pretreated monkey cerebellum at 4.92 to 6.6 mCi, iv administered at 10 mins post SB612111-treatment measured from 10 to 120 mins by PET imaging analysis; format: ADME, organism-based, Macaca mulatta; settings: rhesus monkey, in vivo
[8] = Drug uptake in SB612111-pretreated monkey caudate at 4.92 to 6.6 mCi, iv administered at 10 mins post SB612111-treatment measured from 10 to 120 mins by PET imaging analysis; format: ADME, organism-based, Macaca mulatta, Caudate nucleus; settings: rhesus monkey, in vivo
[9] = Drug uptake in SB612111-pretreated monkey lateral temporal cortex at 4.92 to 6.6 mCi, iv administered at 10 mins post SB612111-treatment measured within 10 mins by PET imaging analysis; format: ADME, organism-based, Macaca mulatta; settings: rhesus monkey, in vivo
[10] = Metabolic stability in monkey blood for 0.5 hrs; format: ADME, tissue-based, Macaca mulatta; settings: rhesus monkey, read-out: Stability; summary of the method: as §4
[11] = Drug uptake in monkey lateral temporal cortex at 6.2 mCi, iv administered as bolus dose followed by naloxone-treatment at 37 mins measured at 120 mins by PET imaging analysis; format: ADME, organism-based, Macaca mulatta; settings: rhesus monkey, in vivo, 2 h; summary of the method: as §3
[12] = Chemical stability of the compound in sodium phosphate buffer after 2 hrs at pH 7.4; format: physicochemical; settings: read-out: Stability
[13] = Drug uptake in monkey amygdala at 4.92 to 6.6 mCi, iv administered as bolus dose measured up to 20 mins by PET imaging analysis; format: ADME, organism-based, Macaca mulatta; settings: rhesus monkey, in vivo
[14] = Drug uptake in SB612111-pretreated monkey amygdala at 4.92 to 6.6 mCi, iv administered at 10 mins post SB612111-treatment measured within 10 mins by PET imaging analysis; format: ADME, organism-based, Macaca mulatta; settings: rhesus monkey, in vivo
[15] = Metabolic stability in monkey plasma at 4.9 to 6.6 mCi, iv administered as bolus dose up to 100 mins; format: ADME, organism-based, Macaca mulatta; settings: rhesus monkey, read-out: Stability
Summary of the method: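 For baseline scans, male rhesus monkeys were immobilized with ketamine and kept under 1–3% isoflurane. Plasma sampled during the scan was extracted into acetonitrile, and the supernatant was analysed by HPLC for the parent fraction.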

[16] = Drug uptake in monkey lateral temporal cortex at 4.92 to 6.6 mCi, iv administered as bolus dose measured up to 20 mins by PET imaging analysis; format: ADME, organism-based, Macaca mulatta; settings: rhesus monkey, in vivo
[17] = Drug uptake in monkey hypothalamus at 4.92 to 6.6 mCi, iv administered as bolus dose measured up to 20 mins by PET imaging analysis; format: ADME, organism-based, Macaca mulatta; settings: rhesus monkey, in vivo
[18] = Drug uptake in monkey hypothalamus at 6.2 mCi, iv administered as bolus dose followed by naloxone-treatment at 37 mins measured at 120 mins by PET imaging analysis; format: ADME, organism-based, Macaca mulatta; settings: rhesus monkey, in vivo, 2 h; summary of the method: as §3
[19] = Drug uptake in SB612111-pretreated monkey hypothalamus at 4.92 to 6.6 mCi, iv administered at 10 mins post SB612111-treatment measured within 10 mins by PET imaging analysis; format: ADME, organism-based, Macaca mulatta; settings: rhesus monkey, in vivo
[20] = Drug uptake in monkey caudate at 4.92 to 6.6 mCi, iv administered as bolus dose measured at 120 mins by PET imaging analysis; format: ADME, organism-based, Macaca mulatta, Caudate nucleus; settings: rhesus monkey, in vivo, 2 h
[21] = Drug uptake in SB612111-pretreated monkey amygdala at 4.92 to 6.6 mCi, iv administered at 10 mins post SB612111-treatment measured from 10 to 120 mins by PET imaging analysis; format: ADME, organism-based, Macaca mulatta; settings: rhesus monkey, in vivo
[22] = Drug uptake in SB612111-pretreated monkey caudate at 4.92 to 6.6 mCi, iv administered at 10 mins post SB612111-treatment measured within 10 mins by PET imaging analysis; format: ADME, organism-based, Macaca mulatta, Caudate nucleus; settings: rhesus monkey, in vivo
[23] = Drug uptake in monkey cerebellum at 4.92 to 6.6 mCi, iv administered as bolus dose measured at 120 mins by PET imaging analysis; format: ADME, organism-based, Macaca mulatta; settings: rhesus monkey, in vivo, 2 h
[24] = Drug uptake in SB612111-pretreated monkey cerebellum at 4.92 to 6.6 mCi, iv administered at 10 mins post SB612111-treatment measured within 10 mins by PET imaging analysis; format: ADME, organism-based, Macaca mulatta; settings: rhesus monkey, in vivo
[25] = Drug uptake in monkey cerebellum at 4.92 to 6.6 mCi, iv administered as bolus dose measured up to 20 mins by PET imaging analysis; format: ADME, organism-based, Macaca mulatta; settings: rhesus monkey, in vivo
[26] = Drug uptake in monkey amygdala at 6.2 mCi, iv administered as bolus dose followed by naloxone-treatment at 37 mins measured at 120 mins by PET imaging analysis; format: ADME, organism-based, Macaca mulatta; settings: rhesus monkey, in vivo, 2 h; summary of the method: as §3
[27] = Drug uptake in monkey amygdala at 4.92 to 6.6 mCi, iv administered as bolus dose measured at 120 mins by PET imaging analysis; format: ADME, organism-based, Macaca mulatta; settings: rhesus monkey, in vivo, 2 h
[28] = Drug uptake in monkey lateral temporal cortex at 4.92 to 6.6 mCi, iv administered as bolus dose measured at 120 mins by PET imaging analysis; format: ADME, organism-based, Macaca mulatta; settings: rhesus monkey, in vivo, 2 h
[29] = Drug uptake in monkey caudate at 6.2 mCi, iv administered as bolus dose followed by naloxone-treatment at 37 mins measured at 120 mins by PET imaging analysis; format: ADME, organism-based, Macaca mulatta, Caudate nucleus; settings: rhesus monkey, in vivo, 2 h; summary of the method: as §3
[30] = Drug uptake in monkey caudate at 4.92 to 6.6 mCi, iv administered as bolus dose measured up to 20 mins by PET imaging analysis; format: ADME, organism-based, Macaca mulatta, Caudate nucleus; settings: rhesus monkey, in vivo
[31] = Drug uptake in SB612111-pretreated monkey hypothalamus at 4.92 to 6.6 mCi, iv administered at 10 mins post SB612111-treatment measured from 10 to 120 mins by PET imaging analysis; format: ADME, organism-based, Macaca mulatta; settings: rhesus monkey, in vivo
Plasma [32] = experiment: Drug metabolism in SB612111-pretreated monkey plasma assessed as radiometabolite formation at 4.9 to 6.6 mCi, iv administered as bolus dose 10 mins post SB612111-treatment up to 100 mins; format: ADME, organism-based, Macaca mulatta; settings: rhesus monkey, in vivo
[33] = Drug uptake in SB612111-pretreated monkey lateral temporal cortex at 4.92 to 6.6 mCi, iv administered at 10 mins post SB612111-treatment measured from 10 to 120 mins by PET imaging analysis; format: ADME, organism-based, Macaca mulatta; settings: rhesus monkey, in vivo
Brain [34] = experiment: Drug uptake in 129/S6 mouse brain at 0.6 nM after 120 mins by autoradiographic analysis; format: ADME, tissue-based
[35] = Drug uptake in monkey amygdala at 6.2 mCi, iv administered as bolus dose followed by SB612111-treatment at 40 mins measured at 100 mins by PET imaging analysis; format: ADME, organism-based, Macaca mulatta; settings: rhesus monkey, in vivo; summary of the method: as §1
[36] = Drug uptake in monkey hypothalamus at 4.92 to 6.6 mCi, iv administered as bolus dose measured at 120 mins by PET imaging analysis; format: ADME, organism-based, Macaca mulatta; settings: rhesus monkey, in vivo, 2 h
Brain [37] = experiment: Drug uptake in NOP knockout mouse brain at 0.6 nM after 120 mins by autoradiographic analysis; format: ADME, tissue-based
[38] = Drug uptake in monkey lateral temporal cortex at 6.2 mCi, iv administered as bolus dose followed by SB612111-treatment at 40 mins measured at 100 mins by PET imaging analysis; format: ADME, organism-based, Macaca mulatta; settings: rhesus monkey, in vivo; summary of the method: as §1
Plasma [39] = experiment: Drug metabolism in monkey plasma assessed as radiometabolite formation at 4.9 to 6.6 mCi, iv administered as bolus dose up to 100 mins; format: ADME, organism-based, Macaca mulatta; settings: rhesus monkey, in vivo
[40] = Drug uptake in monkey hypothalamus at 6.2 mCi, iv administered as bolus dose followed by SB612111-treatment at 40 mins measured at 100 mins by PET imaging analysis; format: ADME, organism-based, Macaca mulatta; settings: rhesus monkey, in vivo; summary of the method: as §1
[41] = Drug uptake in monkey caudate at 6.2 mCi, iv administered as bolus dose followed by SB612111-treatment at 40 mins measured at 100 mins by PET imaging analysis; format: ADME, organism-based, Macaca mulatta, Caudate nucleus; settings: rhesus monkey, in vivo; summary of the method: as §1

[11CH3]NC(=O)[C@@H](Cc1ccccc1F)CN1CCC2(CC1)OCCc1cc(F)sc12
Drug uptake [1]: Not Active | fraction unbound [2]: 0.113 | Drug uptake [3]: Not Active | fraction unbound [4]: 0.11 | Stability (Plasma [5]): 94.9% | remaining at 0.5 h [6]: 99.9% | Drug uptake [7]: Not Active | Drug uptake [8]: Not Active | Drug uptake [9]: Active | remaining at 0.5 h [10]: 100% | Drug uptake [11]: Not Active | remaining at 2 h [12]: 98.9% | Drug uptake [13]: Active | Drug uptake [14]: Active | remaining at 100 min [15]: 94.9% | Drug uptake [16]: Active | Drug uptake [17]: Active | Drug uptake [18]: Not Active | Drug uptake [19]: Active | Drug uptake [20]: Not Active | Drug uptake [21]: Not Active | Drug uptake [22]: Active | Drug uptake [23]: Not Active | Drug uptake [24]: Active | Drug uptake [25]: Active | Drug uptake [26]: Not Active | Drug uptake [27]: Not Active | Drug uptake [28]: Not Active | Drug uptake [29]: Not Active | Drug uptake [30]: Active | Drug uptake [31]: Not Active | Drug metabolism (Plasma [32]): Active | Drug uptake [33]: Not Active | Drug uptake (Brain [34]): Active | Drug uptake [35]: Not Active | Drug uptake [36]: Not Active | Drug uptake (Brain [37]): Not Active | Drug uptake [38]: Not Active | Drug metabolism (Plasma [39]): Active | Drug uptake [40]: Not Active | Drug uptake [41]: Not Active
